PRMT1 inh: PRMT1 methyltransferase inhibitors, primary screen, biochemical, fluorescence polarization; 1.3% of 370,000 active; inhibition, % at 2.79 µM; recombinant PRMT1, activity-based probe fluorescence polarization;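 active = inhibition above about 21% made by adding two undisclosed values, limit read from the data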
SIAE primary: human SIAE inhibitors, primary screen, biochemical, fluorescence polarization, FP-Rh probe, 1536-well HTS | Sialate O-acetylesterase (Homo sapiens), Q9HAT2 | SIAE FP-Rh probe binding | inhibition, % at 9.66 µM | 0.69% of 370,000 active;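 active = inhibition above a cutoff: mean of compounds within the control limits plus 3 SD of those, cut at about 17% in these data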;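 note: 0% = plate median of compound wells and 100% = probe without SIAE protein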
mABHD4 FP: ABHD4 inhibitors, primary screen, biochemical, fluorescence polarization, mouse | purified mABHD4, FP-Rh probe fluorescence polarization | 0.54% of 370,000 active | inhibition, % at 8.92 µM;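 active = inhibition exceeding the mean over every tested compound plus 3 SD, cut at about 30% in these data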;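 note: 0% = plate median of compound wells and 100% = S159A mutant with DMSO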
Target sequence (Q8VD66 whole entry, looked up): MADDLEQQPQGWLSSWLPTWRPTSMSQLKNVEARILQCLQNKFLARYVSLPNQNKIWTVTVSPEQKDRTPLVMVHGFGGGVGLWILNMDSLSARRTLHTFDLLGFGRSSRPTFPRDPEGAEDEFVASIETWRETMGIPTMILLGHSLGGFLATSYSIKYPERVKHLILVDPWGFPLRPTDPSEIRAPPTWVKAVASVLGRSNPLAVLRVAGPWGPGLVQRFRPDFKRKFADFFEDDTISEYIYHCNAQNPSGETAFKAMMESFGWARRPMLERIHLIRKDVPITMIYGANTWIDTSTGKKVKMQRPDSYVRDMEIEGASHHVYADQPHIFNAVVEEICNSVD
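Doses – 8.92 µM, single dose · Material – wild-type mouse ABHD4 protein · Replication – single well per compound (singlicate) · Measure – percent inhibition of probe binding, normalized to plate controls · Schedule – 45 min compound pre-incubation plus 60 min probe step, 25 °C · Detection – fluorescence polarization with parallel and perpendicular emission, 525/598 nm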
HTRA1 inhibitor: HTRA1 serine protease inhibitors, primary screen, biochemical, fluorescence polarization, HTS; Q92743; recombinant HTRA1, FP-rhodamine activity-based probe; inhibition, % at 5.96 µM; 0.5% of 340,000 active; in the data active = inhibition above about 36%;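 note: 0% = enzyme with DMSO and 100% = wells lacking enzyme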
TCR-CD3 inh: inhibitors of human TCR-CD3 interaction, primary screen, biochemical, fluorescence, TAMRA-labeled TCR probe; T-cell receptor (TCR); inhibition, % at 9.4 µM; 0.37% of 360,000 active; AID 651800, 2012; in the data active = inhibition above about 19%;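 note: recombinant mutant TCR 2C K166C tagged with TAMRA read by polarization; 0% = receptor in buffer alone and 100% = receptor with positive control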
SIAE confirm: human SIAE inhibitors, retest, confirmation, biochemical, fluorescence polarization, FP-Rh probe, triplicate; shares compounds with SIAE primary; SIAE FP-Rh activity-based probe; inhibition, % at 9.66 µM; 13% of 2,300 active;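 active = mean inhibition of the replicates above the hit cutoff set in the primary screen, cut at about 17% in these data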;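 note: 0% = SIAE with DMSO and probe and 100% = probe without SIAE; inhibitors lower polarization as more probe stays unbound to SIAE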
The depositor's hits bear a star; . = no result given. Only some compounds are listed: those with a hit (about 2.5% of all), similar ones and a draw of the others.

SMILES	PRMT1 inh	SIAE primary	mABHD4 FP	HTRA1 inhibitor	TCR-CD3 inh	SIAE confirm
COc1cc(C(=O)N/N=C/c2cn(Cc3ccccc3)c3ccccc23)ccc1O	0	25*	11	0	9	10
CC(C)[C@H](NC(=O)OC(C)(C)C)C(=O)N1CCC(Oc2cccnc2)CC1	-10	1	8	.	.	.
OC[C@H]1CC[C@@H]2O[C@H](CCc3ccc(-c4ccc(F)cc4)cc3)[C@H](n3cc(C4CC4)nn3)C[C@@H]2O1	-5	0	-14	.	.	.
CC(=O)Nc1ccc(S(=O)(=O)Nc2ccc(Cl)cn2)cc1	-1	88*	-1	-2	9	3
C[C@H](CO)N1C[C@H](C)[C@@H](CN(C)S(=O)(=O)c2ccccc2)Oc2ccc(NC(=O)Nc3ccc4c(c3)OCO4)cc2C1=O	0	19*	5	8	8	2
CC(=O)Nc1cc(NC(C)=O)cc(C(=O)NCC2(N3CCOCC3)CCCCC2)c1	-1	21*	3	1	3	-3
C[C@H]1[C@@H](OC(=O)Nc2ccc(Cl)cc2)CC[C@@]23CCCN2C(=O)CCC[C@@H]13	-1	4	-4	.	.	.
CCCCN1C(=O)CC(Sc2ncccc2C(=O)O)C1=O (centres undefined)	3	6	6	-1	5	.
CCc1ccccc1NCC(=O)Nc1ccc(Cl)c(C(F)(F)F)c1	-1	27*	-16	5	0	11
COc1cc(NC(=O)[C@H]2O[C@@H](n3ccc(N)nc3=O)[C@H](O)[C@@H]2O)cc(OC)c1OC	4	26*	-1	.	1	20*
COC(=O)C12C=C3CC(c4ccc(C)s4)=C3C(=O)N1Cc1[nH]c3ccccc3c1C2 (centres undefined)	-3	5	-1	.	.	.
Oc1ccc(O)c(Cc2nc3ccccc3[nH]2)c1	30*	19*	11	7	0	3
COc1cc([N+](=O)[O-])c(OC)cc1Nc1ccccc1C(=O)O	1	-3	8	.	1	.
CC(=O)N1c2ccc(S(=O)(=O)NCc3ccccc3Cl)cc2CC1C (centres undefined)	-1	18*	7	3	7	3
COc1ccc(Cl)cc1NC(=S)N1CCN(C(=O)c2ccco2)CC1	-2	39*	3	7	2	-5
O=C(N/N=C/c1cc(Br)ccc1O)c1ccncc1	-7	-1	9	12	-11	.
Cc1ccc(C(=O)O)cc1NC(=O)CSc1nnc(-c2ccccc2F)n1C1CCCCC1	3	19*	-2	2	1	2
Cc1ccc(CNC(=O)[C@H]2O[C@@H](n3ccc(N)nc3=O)[C@H](O)[C@@H]2O)o1	0	25*	6	.	3	19*
Nc1ccn([C@@H]2O[C@H](C(=O)N[C@H](Cc3ccccc3)C(=O)N3CCC(F)(F)CC3)[C@@H](O)[C@H]2O)c(=O)n1	-2	45*	5	.	3	53*
COC[C@@H]1CCCN1c1cccc2c1S(=O)(=O)N(C1CC1)CC[C@@H](C)O2	6	3	-6	.	.	.
C=CCNC(=O)CSc1nc2c(c(=O)[nH]1)CCCC2	7	3	2	.	.	.
COC(=O)[C@H]1C[C@]2(C/C=C(\C)CCC=C(C)C)c3ccccc3N[C@H]2N1	-3	2	-2	.	.	.
O=C(O)C1(c2ccccc2)CCN(S(=O)(=O)c2ccc(F)c(F)c2)CC1	-1	20*	6	-1	-5	4
Oc1ccc(N=Nc2nc(-c3ccccc3)c(-c3ccccc3)[nH]2)cc1	-2	37*	-22	-3	2	-1
Cc1c(C2(O)CCCCC2)[nH]c2cnccc12	-4	23*	-2	2	3	-3
SMILES	PRMT1 inh	SIAE primary	mABHD4 FP	HTRA1 inhibitor	TCR-CD3 inh	SIAE confirm
CCOC(=O)c1cc(-c2ccccc2)sc1NC(=O)CC	7	-12	-1	-22	-5	.
Cc1ccc(Nc2c([N+](=O)[O-])ccc3nonc23)c(C)c1	-4	12	-1	-7	-5	.
Cc1cccc(C)c1NC(=S)N(CCN1CCCCCC1)Cc1ccco1	0	18*	1	0	2	5
Cc1cc(C(=O)O[C@H]2CCC[C@]3(C(=O)N(Cc4ccccc4)c4ccccc43)[C@H]2NC(=O)CCc2ccccc2)no1	-3	7	-1	.	.	.
O=C(N/N=C/C=C/c1ccco1)c1cccc([N+](=O)[O-])c1	10	17*	14	19	3	-6
O=C(COc1ccccc1)NC1=NCCS1	0	-3	5	-10	5	.
Cc1nc(SCC(=O)N2CCN(C(=O)c3cccs3)CC2)c2c(C)c(C)sc2n1	1	17*	-3	2	-10	0
CN(C)c1ccc(C(=O)NC2CCCCN(Cc3ccc(Cl)cc3)C2=O)cc1 (centres undefined)	-3	0	5	.	.	.
CC(=O)Nc1c2c(nn1-c1cccc(Cl)c1)CS(=O)(=O)C2	-2	18*	3	-1	2	-5
Clc1ccc(N/N=C/c2ccncc2)cc1Cl	0	24*	7	-6	3	19*
COc1ccc(S[C@]2(C(=O)N(C)C)CC(=O)N(c3ccccc3)[C@@H]2c2ccc(OC)cc2)cc1	-3	3	-6	.	.	.
CC(C)[C@H](NC(=O)c1ccccc1)C(=O)N1CCC[C@H]1C(=O)NCc1ccccc1	1	1	-3	.	-3	.
COc1ccc(CCNC(=O)Cn2ncc3c2-c2cc(C)ccc2OC3)cc1	2	2	0	.	.	.
Fc1ccc(C2Nc3cccc4cccc(c34)N2)cc1	9	19*	9	12	1	10
COc1ccc(CC(=O)c2ccc(OC)c(OC)c2)cc1	-2	17*	-6	2	0	3
COC(=O)[C@]12C[C@H](CC(=O)NCCCCc3ccccc3)C(=O)N(CCC3=CCCCC3)C1=C[C@H](C(C)C)O[C@@H]2C1CC1	-3	0	-1	.	.	.
O=C(CSc1ccccc1)NC1CCCCN(Cc2ccc(Cl)cc2)C1=O (centres undefined)	2	1	0	.	.	.
CCCCNC(=O)CCC(=O)Nc1ccc2nc(N3CCOCC3)cc(C)c2c1	-1	24*	-1	-5	-3	-1
COc1ccc(C/C(C)=N/NC(=O)c2cccnc2)cc1	-1	18*	8	1	5	1
CCC12CCCN3CCc4c(n(c5ccccc45)C(O)(C(=O)OC)C1)C32 (centres undefined)	3	21*	10	14	9	3
COc1cc(C(=O)Nc2ccc(N3CCN(C(=O)c4ccc(C)cc4)CC3)cc2)cc(OC)c1OC	2	21*	1	2	1	6
COCCCNc1cc(C)nc2ccccc12	-1	-1	5	-5	15	.
